Here are results for eleven compounds from article PMC5470083 (Molecular imaging, 2016).

Broadly, the Ki is a dissociation constant, usually derived from enzyme kinetics or from competition with a known ligand. A low value points to tighter binding. For orientation: Kd means the equilibrium constant for the complex coming apart.

Like-named read-outs stand apart in the source and are kept apart here.

In data set [1] the target is T1, tau (NFTs) (Homo sapiens, UniProt P10636). In kind it is binding. The conditions noted are these: 1 µmol/L compound, human AD slices, n = 3.
Target sequence in this assay (P10636 623-708 limits assumed): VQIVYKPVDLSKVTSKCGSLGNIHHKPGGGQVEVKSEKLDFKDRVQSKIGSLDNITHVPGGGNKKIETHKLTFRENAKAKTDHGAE
The next data set concerns the target amyloid plaques (Homo sapiens, UniProt P05067). It is filed as binding.
The next data set has as its target PHF tau (Homo sapiens, UniProt P10636). It is filed as binding.
The target of another data set is Aβ (Homo sapiens, UniProt P05067). Put plainly: In vitro autoradiography binding inhibition of [11C]PiB on human AD brain slices. The conditions noted are these: for % Block ± SD of tracer binding: 1 µmol/L compound, tracer 13 nmol/L [11C]PiB, human AD slices, n = 3.
Sequence of Aβ (P05067 672-711 limits assumed): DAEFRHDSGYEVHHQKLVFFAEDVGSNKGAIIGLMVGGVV
Data set [2] deals with T1, tau (NFTs). In kind it is binding.
Target sequence in this assay (P10636 623-695 limits assumed): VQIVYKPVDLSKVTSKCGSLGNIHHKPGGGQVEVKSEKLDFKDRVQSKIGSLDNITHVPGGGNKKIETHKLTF
Data set [3] is described as follows: Plasma radiometabolite analysis. It is filed as in vivo, mouse. To be noted: normal mice. Put shortly: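 NMRI mice under isoflurane (2.5% in O2) received about 3.7 MBq of 18F-labelled tracer via a lateral tail vein. They were decapitated at 2, 10, 30 or 60 min PI (n = 3/time point). EDTA blood was kept on ice and spun at 2330 ×g for 10 min. Plasma (0.5 mL) was spiked with 10 µg authentic unlabelled compound and run on C18 HPLC. Fractions were γ-counted for % intact tracer, reported as mean ± SD.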

The nature of data set [4]: Perfused brain radiometabolite analysis. It is filed as in vivo, mouse. To be noted: normal mice.
A further data set addresses NFTs. To be noted: autoradiography on human AD brain tissue sections; ref [8],[11]; cited from earlier work.
A short description of data set [5]: Biodistribution in normal NMRI mice. In kind it is in vivo, mouse. To be noted: for %ID/g Blood / %ID/g Bone / %ID/g Brain / %ID/g Cerebellum / %ID/g Cerebrum / %ID/g Heart / %ID/g Kidneys / %ID/g Liver / %ID/g Lungs / %ID/g Muscle / %ID/g Pancreas / %ID/g Spleen: iv. In a few lines: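 Healthy male NMRI mice (30-40 g) under 2.5% isoflurane in O2 received about 0.9 MBq of 18F-labelled tracer by tail vein. They were decapitated at 2, 10, 30 and 60 min PI (n = 4/time point). Blood and organs were weighed and γ-counted. Blood, bone and muscle were taken as 7%, 12% and 40% of body mass. Blood clearance was calculated as the 2 min to 60 min activity ratio.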

Setting [6] is: read-out: % Block ± SD of tracer binding.
[7] abbreviates: read-out: Inhibition of [11C]PiB binding, summary statements.

Sequence of amyloid plaques (P05067 672-711 limits assumed): as the sequence (P05067 672-711 limits assumed) above
Sequence of PHF tau (P10636 623-695 limits assumed): as the sequence (P10636 623-695 limits assumed) above

Consider “2-[4-(4-Fluorophenyl)phenyl]-1,3-benzothiazole [TAU3]”, for which the “% Block ± SD of tracer binding” value on tau (NFTs) [1] (tracer 10 nmol/L [18F]T808) is 29 ± 0.1%.
In the case of `COc1ccc(CCN2CCC(Nc3nc4ccccc4n3Cc3ccc(F)cc3)CC2)cc1` [Astemizole], the Ki at amyloid plaques was more than 4.4 µM; at PHF tau it was more than 4000 nM.
On to `Cc1c(OCC(F)(F)F)ccnc1C[S+]([O-])c1nc2ccccc2[nH]1` (stereo not shown) [Lansoprazole], for which the Ki was more than 4.4 µM at amyloid plaques and more than 4000 nM at PHF tau.
In the case of `[11CH3]Nc1ccc(-c2nc3ccc(O)cc3s2)cc1` [PiB, 2-[4-([^11C]methylamino)phenyl]benzothiazol-6-ol], on Aβ, the “% Block ± SD of tracer binding” value stood at 57 ± 0.0%. Further, the affinity on PHF tau, expressed as Ki, was 129 nM.
Consider `[18F]c1ccc(-c2ccc3c(c2)[nH]c2ccncc23)cn1` [T807, 7-[6-[^18F]fluoropyridin-3-yl]-5H-pyrido-[4,3-b]indole], for which the “% Block ± SD of tracer binding” value amounted to 88 ± 0.0% at tau (NFTs) [2] (1 µmol/L compound, tracer 28 nmol/L [18F]T807, human AD slices, n = 3); 11 ± 0.1% at Aβ; 94 ± 0.0% at tau (NFTs) [1] (tracer 7 nmol/L [18F]T808). Moreover, the values for the inhibition at 1 µM on tau (NFTs) [2] (setting [6]), at Aβ (setting [6]) and on Aβ (setting [7]) were 88%, 11% and less than 17%, respectively. The “Mean % ± SD of intact tracer, plasma” value was 99 ± 1% in data set [3] (2 min after injection, n = 3); 99% in [3] (2 min after injection, n = 3, listed as [^18F]T807); 84 ± 5% in data set [3] (10 min after injection, n = 3); 60 ± 14% in [3] (30 min after injection, n = 3); 60% in data set [3] (30 min after injection, n = 3, listed as [^18F]T807); 45 ± 4% in data set [3] (60 min after injection, n = 3). Also, the Ki at amyloid plaques turned out to be 0.247 µM; on PHF tau it was 1.1 nM. Moreover, the “Mean % ± SD of intact tracer, perfused brain” value in [4] (10 min after injection, n = 3) is given as 100 ± 0%; in data set [4] (10 min after injection, n = 3, listed as [^18F]T807), approximately 100%; in data set [4] (60 min after injection, n = 3) it was 99 ± 1%; in data set [4] (60 min after injection, n = 3, listed as [^18F]T807), approximately 100%. Also, the Kd on NFTs was 15 nM. The “fold higher binding affinity for NFTs over Aβ” value in the data set with NFTs is 25 fold. For the same compound, the “%ID/g Blood” value in data set [5] (blood, 2 min PI) is listed as 1.5 ± 0.2 %ID/g; in data set [5] (blood, 10 min PI), 0.7 ± 0.0 %ID/g; in data set [5] (blood, 30 min PI), 0.7 ± 0.1 %ID/g; in [5] (blood, 60 min PI), 0.6 ± 0.1 %ID/g. The “2/60 min activity ratio Blood (clearance from blood)” value in data set [5] (blood, 2 min to 60 min activity ratio) is on record as 2.5. For the same compound, the “%ID/g Bone” value stood at 0.1 ± 0.1 %ID/g in [5] (2 min PI), 1.4 ± 0.2 %ID/g in [5] (10 min PI) and 0.1 ± 0.0 %ID/g in data set [5] (60 min PI). In addition, the “%ID/g Brain” value in [5] (brain, 2 min PI) came to 7.5 ± 1.1 %ID/g; in data set [5] (brain, 10 min PI), 2.6 ± 0.5 %ID/g; in data set [5] (brain, 30 min PI), 0.8 ± 0.4 %ID/g; in data set [5] (brain, 60 min PI), 0.4 ± 0.2 %ID/g. For the same compound, the “2/60 min activity ratio Brain” value in data set [5] (brain, 2 min to 60 min activity ratio) was found to be 18.3. Further, the “%ID/g Cerebellum” value in data set [5] (2 min PI) was 8.5 ± 1.4 %ID/g; in data set [5] (10 min PI) it was 2.4 ± 0.5 %ID/g; in data set [5] (30 min PI), 0.8 ± 0.4 %ID/g; in [5] (60 min PI), 0.4 ± 0.2 %ID/g. Besides, the “%ID/g Cerebrum” value in [5] (2 min PI) is listed as 7.2 ± 1.0 %ID/g; in data set [5] (10 min PI), 2.6 ± 0.5 %ID/g; in data set [5] (30 min PI), 0.8 ± 0.4 %ID/g; in data set [5] (60 min PI), 0.4 ± 0.2 %ID/g. The “%ID/g Heart” value in data set [5] (2 min PI) came out at 6.8 ± 0.9 %ID/g; in data set [5] (10 min PI) it was 2.1 ± 0.3 %ID/g; in data set [5] (30 min PI), 1.3 ± 0.3 %ID/g; in data set [5] (60 min PI), 1.0 ± 0.1 %ID/g. Also, the “%ID/g Kidneys” value in data set [5] (2 min PI) is reported as 35.9 ± 6.2 %ID/g; in data set [5] (10 min PI) it was 25.6 ± 3.0 %ID/g; in [5] (30 min PI), 15.8 ± 5.0 %ID/g; in data set [5] (60 min PI), 13.0 ± 2.6 %ID/g. The “%ID/g Liver” value is given as 12.6 ± 2.4 %ID/g in data set [5] (2 min PI), 14.6 ± 1.0 %ID/g in data set [5] (10 min PI), 20.7 ± 1.8 %ID/g in data set [5] (30 min PI) and 18.1 ± 2.2 %ID/g in [5] (60 min PI). Further, the “%ID/g Lungs” value in data set [5] (2 min PI) is 25.1 ± 11.9 %ID/g; in data set [5] (10 min PI), 4.2 ± 1.8 %ID/g; in data set [5] (30 min PI), 3.9 ± 1.2 %ID/g; in data set [5] (60 min PI) it was 2.1 ± 0.7 %ID/g. Also, the “%ID/g Muscle” value is reported as 3.0 ± 1.8 %ID/g in data set [5] (2 min PI), 1.4 ± 0.3 %ID/g in data set [5] (10 min PI), 0.6 ± 0.1 %ID/g in data set [5] (30 min PI) and 0.5 ± 0.1 %ID/g in [5] (60 min PI). Moreover, the “%ID/g Pancreas” value in data set [5] (2 min PI) was determined as 4.1 ± 2.2 %ID/g; in data set [5] (10 min PI) it was 4.7 ± 0.7 %ID/g; in data set [5] (30 min PI), 2.1 ± 0.8 %ID/g; in data set [5] (60 min PI), 1.5 ± 0.6 %ID/g. In addition, the “%ID/g Spleen” value came to 15.7 ± 5.1 %ID/g in [5] (2 min PI), 13.8 ± 12.5 %ID/g in [5] (10 min PI), 3.8 ± 1.3 %ID/g in data set [5] (30 min PI) and 3.1 ± 1.7 %ID/g in data set [5] (60 min PI).
As to `COc1ccc(-c2csc(NN=Cc3ccccc3)n2)cc1` [TAU4, 1-Benzylidene-2-(4-(4-methoxyphenyl)thiazol-2-yl)hydrazine], the Ki was more than 4.4 µM at amyloid plaques and more than 4000 nM at PHF tau.
For `COc1ccc(-c2csc(NN=Cc3ccccn3)n2)cc1` [TAU5, 2-(4-(4-Methoxyphenyl)thiazol-2-yl)-1-((pyridin-2-yl)methylene)hydrazine] the same measures were more than 4.4 µM and more than 4000 nM.
As for `COc1ccc(-c2ccc3c(c2)[nH]c2ccncc23)cn1` [TAU6, 2-Methoxy-5-{5H-pyrido[4,3-b]indol-7-yl}pyridine], the Ki on amyloid plaques is more than 4.4 µM; at PHF tau, more than 4000 nM. Besides, the inhibition at 1 µM was 0% at Aβ (setting [6]) and less than 17% at Aβ (setting [7]).
Consider `COc1ccc(-c2ccc3c(c2)[nH]c2ccncc23)cc1` [TAU7, 7-(4-Methoxyphenyl)-5H-pyrido[4,3-b]indole], for which the inhibition constant (Ki) on amyloid plaques turned out to be 0.0049 µM; on PHF tau it was 14 nM. For the same compound, on Aβ (setting [6]), the inhibition at 1 µM came out at 0%.
For `COC(=O)c1ccc(-c2ccc3c(c2)[nH]c2ccncc23)cn1` [TAU8, Methyl 5-{5H-pyrido[4,3-b]indol-7-yl}pyridine-2-carboxylate] the same measures were more than 4.4 µM, more than 4000 nM and 0%.
For “Methyl 2-(4-nitrophenyl)benzo[d]thiazole-6-carboxylate [TAU2]”, the “% Block ± SD of tracer binding” value at tau (NFTs) [1] (tracer 10 nmol/L [18F]T808) was 48 ± 0.0%.
